In the library only some 2.7% were active in any assay of this set; here they are far more common.
FLuc inh counter = counter-screen for luciferase assay inhibitors: firefly luciferase inhibition; ATPLite firefly luciferase biochemical luminescence, 10 min; AID 1006; P08659; inhibition, % at 10 µM; 1.5% of 200,000 active;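 active = inhibition above about 50% when tested at 10 µM, limit read from the data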
ABCG2 block = blocks JC-1 efflux by human ABCG2 transporter; inhibition, % at 6.6 µM; 0.1% of 190,000 active; IgMXP3 cells, flow cytometry; Q9UNQ0;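 active = inhibition above 80%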;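 also: 0% = DMSO and 100% = nicardipine control wells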
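Incubation: cells with compound and JC-1, 10 min at 25 °C, rotating, no wash / Test system: IgMXP3 (ABCG2) plus far-red-tagged CCRF-Adr (ABCB1) cells / Compound dosing: one concentration, 6.6 µM final / Also added: JC-1 fluorescent substrate / Evaluation: efflux inhibition in percent versus controls / Detection: flow cytometry, 530 nm JC-1 signal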
Redox H2O2 prof = compounds producing H2O2 with reducing agent – biochemical, NIH compound library profiling, artefact control for MLSCN library redox annotation, primary screen; DTT-dependent redox cycling H2O2, phenol red/HRP absorbance; 100% = 100 µM peroxide control, 0% = buffer; activation, % at 10 µM; 0.03% of 200,000 active; AID 878;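 active = activation of at least 50% relative to the plate's high and low controls in the primary single-dose screen; inactive = activation below 50%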;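 also: compound incubated with DTT at 0.8 mM final as the reducing agent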
FLuc stim CS = affects firefly luciferase, flagging false hits in luciferase stimulation screens; 200,000 tested, under 10 active; P08659; ATPlite luciferase biochemical, luminescence, 10 min; 0 = ATP-free wells, 1 = DMSO control; activation factor at 10 µM; AID 1027;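 active = luciferase activation factor, scaled between plate controls, of at least 2 with compound at 10 µM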
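Assay system – cell-free luciferase reagent · Medium – PBS-based ATP solution · Dosing – test compounds dosed from 2 mM stocks in 100% DMSO · Timing – 10 min, room temperature · Technique – light output (luminescence) · Measure – luminescence gain marking luciferase activators · Controls – No-ATP low control, compound-free enzyme-plus-ATP high control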
ABCB1 inh = human ABCB1 inhibition, ABCG2 as counter-screen | CCRF-Adr cells, JC-1 efflux, flow cytometry | 0.067% of 190,000 active | AID 1326 | inhibition, % at 6.6 µM; in the data active = inhibition above about 40%;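 also: 0% = vehicle and 100% = reference inhibitor; higher value means more JC-1 retained so stronger ABCB1 efflux block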
Measles CPE = protection of cells from measles virus; Measles virus-infected cells, CPE protection, absorbance; protection (pct of control), % at 4 µM; 1.5% of 140,000 active; AID 841; in the data active = protection mostly above about 24%, no sharp cut-off; inactive = mostly below about 26%
Numbers without * were called inactive; . = no result shown.

SMILES | FLuc inh counter | ABCG2 block | Redox H2O2 prof | FLuc stim CS | ABCB1 inh | Measles CPE
O=C(Nc1ccccc1)C1=C[C@@H](c2coc3ccccc3c2=O)C[C@@H](OCc2ccc(CO)cc2)O1 | -6.6 | 6.2 | -0.9 | 1.1 | 2.7 | .
COc1ccc(Cl)cc1N(CC(=O)Nc1ccccc1C(=O)NCc1ccco1)S(C)(=O)=O | -7.8 | 0.3 | 1.6 | 1.1 | 0.3 | 46.3*
COCCCn1c(=S)[nH]c2c(sc3ccccc32)c1=O | 1.6 | -4.8 | -0.3 | 1 | -1.6 | .
CCC1SC2=NC(C)=C(C(=O)OCCOC)C(/C=C/c3ccccc3OC)N2C1=O (configuration not stated) | 3.0 | 2.4 | 2.8 | 1 | 3.0 | 54.1*
O=C(Nc1ccccc1C(=O)NCc1ccco1)c1ccccc1 | -4.4 | 8.5 | 1.2 | 1 | 0.6 | 13.2
Cc1ccc(-n2c(C)cc(C(=O)COC(=O)c3ccc[nH]c3=O)c2C)cc1C | 64.8* | -15.8 | -0.4 | 0.4 | -0.2 | 1.8
S=C(Nc1ccc2c(c1)OCO2)N1CCN(Cc2ccco2)CC1 | 91.9* | 1.1 | 1.0 | 0.1 | -0.2 | .
COC(=O)C(C)N1C(=O)S/C(=C\c2cc(C)n(-c3ccccn3)c2C)C1=O (configuration not stated) | 56.4* | 4.8 | 0.2 | 0.4 | 1.4 | 5.5
Cc1cc(N2CC(C)OC(C)C2)nc(C(C)C)n1 (configuration not stated) | -3.1 | 1.6 | -1.9 | 1 | 0.7 | .
CC(C)C(=O)Nc1cccc(-c2cn3ccsc3n2)c1 | 18.7 | 12.8 | 1.0 | 0.8 | 1.2 | 4.7
O=C(NCC(c1cccs1)N1CCOCC1)c1ccccc1NS(=O)(=O)c1cccc([N+](=O)[O-])c1 (configuration not stated) | -14.4 | 4.0 | 0.2 | 1.1 | 0.3 | 31.6*
O/C(=C\c1nc2ccccc2nc1/C=C(\O)c1ccccc1)c1ccccc1 | 73.2* | 0.3 | -0.5 | 0.3 | 1.6 | .
COc1ccc2c(C)cc(Sc3nnnn3-c3ccccc3)nc2c1 | -8.0 | 3.3 | 0.1 | 1.1 | 0.5 | 53.4*
Cc1ccc(-n2c(C)cc(C(=O)COC(=O)C3=NNC(=O)CC3)c2C)cc1 | 8.4 | 9.3 | 0.1 | 0.9 | 0.6 | 29.2*
Cc1nn(CCC(=O)NNC(=S)NCC(C)C)c(C)c1Br | -7.3 | 1.2 | -2.0 | 1.1 | 0.3 | 32.9*
C/C(=N\OC(=O)c1ccc(F)cc1)c1nccs1 | 87.4* | 1.2 | 2.2 | 0.1 | 0.0 | 12.7
c1ccc(CCc2nc3ccccc3[nH]2)cc1 | 24.3 | 2.8 | -0.3 | 0.8 | 0.5 | .
Cc1ccc(CNc2nc3ccccc3s2)s1 | 89.9* | 11.0 | 0.8 | 0.1 | 0.5 | 4.2
CSCCC(NC(=O)c1ccccc1C)C(=O)O (configuration not stated) | -5.3 | -5.8 | 0.2 | 1.1 | -0.4 | .
Clc1ccc(CNCc2cccs2)cc1Cl | -5.6 | 8.9 | -0.1 | 1.1 | 0.8 | 4.7
Brc1ccc(OCc2cn3ccccc3n2)cc1 | 76.8* | 14.3 | -0.2 | 0.2 | 0.7 | .
Cc1cc(C(=O)NC2CCCCC2)c(C)n1-c1ccc(F)cc1 | 51.1* | 13.5 | -0.6 | 0.5 | 1.2 | 11.7
CCC(OC(=O)c1cccs1)C(=O)NCc1ccc(C)cc1 (configuration not stated) | -3.7 | 0.7 | -0.1 | 1 | 0.5 | .
COc1ccc(O)c(/C=N/N=C2/C(=O)Nc3ccccc32)c1 | 81.1* | 6.2 | -2.0 | 0.2 | 0.4 | .
O=C(Nc1ccc(NC(=O)c2ccccn2)cc1)C(=O)Nc1ccc2c(c1)OCCO2 | 1.7 | -1.2 | 0.1 | 1 | -0.3 | .
SMILES | FLuc inh counter | ABCG2 block | Redox H2O2 prof | FLuc stim CS | ABCB1 inh | Measles CPE
Cc1nnc(SCC(=O)Nc2nc(C(C)(C)C)cs2)s1 | -1.1 | 9.5 | 0.8 | 1 | 0.7 | 54.3*
CCCNC(=O)c1ccc(-c2nc3ccccc3s2)s1 | 89.5* | -11.2 | 1.1 | 0.1 | -1.2 | 10.0
O=C(Cc1ccc(F)cc1)Nc1nnc(SCC(=O)NC2CCCC2)s1 | -8.0 | 0.5 | 1.6 | 1.1 | 0.1 | .
NNc1nc2c(Cl)ccc(Cl)c2s1 | -6.8 | 1.7 | 0.3 | 1.1 | -0.1 | 5.9
COc1ccc(N2CCN(C(=O)c3ccc(NS(=O)(=O)c4ccc(F)c(F)c4)cc3)CC2)cc1 | -3.6 | 6.7 | 3.5 | 1 | 0.4 | 20.1
O=C(Nc1ccc(Cl)cc1Cl)c1n[nH]c(Cn2cncn2)n1 | 63.7* | 0.1 | 2.0 | 0.4 | -0.1 | 19.2
Cc1ccccc1N1CCN(c2ccc(NC(=O)C3CCCCC3C(=O)O)cc2)CC1 (configuration not stated) | 19.8 | 10.9 | -0.6 | 0.8 | 1.3 | 4.5
CCc1ccc(C(=O)/C=C/c2cnn(C)c2C)s1 | 85.7* | 21.2 | 2.2 | 0.1 | 1.5 | 45.3
CCc1c(O)nc2sc3ccccc3n2c1=O | -6.3 | 1.4 | -3.3 | 1.1 | 0.3 | 15.8
O=C(Nc1nc(-c2ccccn2)cs1)C12CC3CC(CC(O)(C3)C1)C2 | 82.6* | 1.5 | -1.5 | 0.2 | 0.2 | .
O=C(NC(=S)Nc1ccc2c(c1)OCCO2)c1ccccc1F | 50.4* | 6.9 | 0.3 | 0.5 | 0.6 | .
O=C(CCSc1ccc(Cl)cc1)c1cccs1 | 5.8 | 2.8 | -3.0 | 0.9 | 0.2 | 35.4*
CCOc1cc(/C=N/Nc2nc(=O)[nH]nc2C)ccc1O | 0.2 | 2.2 | -1.1 | 1 | 0.0 | .
O=C(Nc1ccc(-c2cn3ccsc3n2)cc1)C1CC1 | 87.2* | 28.5 | 1.7 | 0.1 | 0.0 | 15.8
Cc1ccc(O)c(C(CC(=O)N2CCCC2)c2ccccc2)c1 (configuration not stated) | 4.1 | -0.6 | 0.5 | 1 | -0.5 | 29.4*
CCn1c(SCc2nc3ccccc3[nH]2)nnc1-c1ccc(OC)cc1 | -2.4 | 0.1 | -0.1 | 1 | 0.4 | 5.4
O=C(Nc1cccnc1)c1sc2cccc(F)c2c1Cl | 26.1 | 16.8 | 0.3 | 0.7 | 0.6 | .
CCOC(=O)c1c(C2CC2)csc1NC(=O)COC(=O)c1ccc[n+]([O-])c1 | -4.3 | 13.8 | -0.1 | 1 | 1.1 | 34.6
N#CC1=C(N)OC2=C(C(=O)CC(c3ccccc3)C2)C1c1cccnc1 (configuration not stated) | 4.4 | 7.4 | 0.5 | 1 | 1.0 | 9.1
O=C(N/N=C/c1ccccn1)c1cccs1 | 32.9 | 11.5 | -0.1 | 0.7 | 0.3 | .
CCCCN(CCCC)CCNC(=O)CNC(=O)c1cccs1 | 0.1 | 0.3 | 0.3 | 1 | 0.0 | 21.2
O=C(COc1ccc(S(=O)(=O)NC2CCCCC2)cc1)NCCC1=CCCCC1 | 0.8 | 4.4 | 0.8 | 1 | 1.8 | 10.6
O=C(O)CN1C(=O)/C(=C/C=C/c2ccccc2)SC1=S | 79.1* | -0.3 | 0.3 | 0.2 | -0.2 | .
CCCCNC(C(=O)Nc1cccc(S(=O)(=O)N2CCOCC2)c1)c1ccccc1 (configuration not stated) | -10.8 | 1.9 | -1.3 | 1.1 | 0.9 | .
Cc1cccc(NC(=O)/C=C/c2cccs2)n1 | 65.3* | -0.8 | 0.7 | 0.3 | -0.5 | 25.3
CCn1c(COc2ccccc2)nnc1SCC(=O)Nc1cc(C)ccc1OC | -7.4 | 4.5 | -10.5 | 1.1 | 0.9 | 15.0

Compound activity: PubChem, several laboratories
